From ChEMBL document CHEMBL1134554, “Design, synthesis, and structure-activity relationships of macrocyclic hydroxamic acids that inhibit tumor necrosis factor alpha release in vitro and in vivo” (J Med Chem, 2001)

Legend:
[1] = biological target: Matrix metalloproteinase-9 (Homo sapiens, UniProt P14780); test: In vitro inhibition of human MMP-9.
[2] = biological target: T1, Interstitial collagenase (Homo sapiens, UniProt P03956); test: In vitro inhibition of human MMP-1.
T1 sequence (P03956 whole entry): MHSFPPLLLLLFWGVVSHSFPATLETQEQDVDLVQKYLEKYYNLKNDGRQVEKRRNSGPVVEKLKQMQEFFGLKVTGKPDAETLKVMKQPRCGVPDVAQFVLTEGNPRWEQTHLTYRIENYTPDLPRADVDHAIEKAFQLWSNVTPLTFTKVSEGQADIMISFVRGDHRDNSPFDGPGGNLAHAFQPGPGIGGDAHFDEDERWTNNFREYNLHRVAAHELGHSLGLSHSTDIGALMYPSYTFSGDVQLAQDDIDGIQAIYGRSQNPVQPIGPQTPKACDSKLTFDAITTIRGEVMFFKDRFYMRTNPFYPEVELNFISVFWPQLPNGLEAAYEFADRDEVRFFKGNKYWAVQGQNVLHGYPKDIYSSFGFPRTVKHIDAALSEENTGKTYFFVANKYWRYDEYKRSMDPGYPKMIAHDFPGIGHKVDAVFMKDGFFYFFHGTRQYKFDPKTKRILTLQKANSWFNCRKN

[3] = biological target: Disintegrin and metalloproteinase domain-containing protein 17 (Homo sapiens, UniProt P78536)
Chain of Disintegrin and metalloproteinase domain-containing protein 17 (Homo sapiens, UniProt P78536) (P78536 whole entry, the tested form may be a part): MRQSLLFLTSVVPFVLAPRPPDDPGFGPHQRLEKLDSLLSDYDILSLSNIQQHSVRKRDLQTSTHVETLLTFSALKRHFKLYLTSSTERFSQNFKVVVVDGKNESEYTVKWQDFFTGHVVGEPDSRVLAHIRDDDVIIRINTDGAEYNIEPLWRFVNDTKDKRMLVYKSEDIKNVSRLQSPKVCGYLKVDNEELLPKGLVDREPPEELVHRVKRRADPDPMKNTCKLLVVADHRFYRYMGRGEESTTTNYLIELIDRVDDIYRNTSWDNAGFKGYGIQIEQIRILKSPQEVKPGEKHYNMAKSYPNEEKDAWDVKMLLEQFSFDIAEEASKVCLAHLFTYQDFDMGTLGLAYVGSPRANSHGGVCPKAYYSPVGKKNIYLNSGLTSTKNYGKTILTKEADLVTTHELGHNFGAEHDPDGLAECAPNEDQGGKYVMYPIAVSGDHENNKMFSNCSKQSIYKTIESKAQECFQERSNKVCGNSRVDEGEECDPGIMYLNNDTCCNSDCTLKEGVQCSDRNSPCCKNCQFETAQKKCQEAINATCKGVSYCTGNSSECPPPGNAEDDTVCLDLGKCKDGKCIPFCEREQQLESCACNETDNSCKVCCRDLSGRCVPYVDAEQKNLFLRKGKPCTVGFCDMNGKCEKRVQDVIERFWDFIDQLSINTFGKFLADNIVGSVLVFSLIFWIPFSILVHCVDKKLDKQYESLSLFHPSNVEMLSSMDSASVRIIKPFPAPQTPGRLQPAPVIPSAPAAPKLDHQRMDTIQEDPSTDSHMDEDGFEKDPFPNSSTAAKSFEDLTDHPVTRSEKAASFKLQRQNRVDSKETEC

[4] = tested on: Mus musculus; test: Compound at an oral dose of 30 mg/Kg was tested for the inhibition of LPS-stimulated TNF-alpha release in mouse; format: functional
Outline: (§1)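 Mice dosed orally at time zero, then immediately given ip D-galactosamine 20 mg plus LPS 10 μg. One hour later, animals anesthetized and bled by cardiac puncture. Plasma TNF-α quantified by mouse-specific ELISA.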

[5] = biological target: Stromelysin-1 (Homo sapiens, UniProt P08254); test: Inhibition of human MMP-3.
Chain of Stromelysin-1 (P08254 whole entry): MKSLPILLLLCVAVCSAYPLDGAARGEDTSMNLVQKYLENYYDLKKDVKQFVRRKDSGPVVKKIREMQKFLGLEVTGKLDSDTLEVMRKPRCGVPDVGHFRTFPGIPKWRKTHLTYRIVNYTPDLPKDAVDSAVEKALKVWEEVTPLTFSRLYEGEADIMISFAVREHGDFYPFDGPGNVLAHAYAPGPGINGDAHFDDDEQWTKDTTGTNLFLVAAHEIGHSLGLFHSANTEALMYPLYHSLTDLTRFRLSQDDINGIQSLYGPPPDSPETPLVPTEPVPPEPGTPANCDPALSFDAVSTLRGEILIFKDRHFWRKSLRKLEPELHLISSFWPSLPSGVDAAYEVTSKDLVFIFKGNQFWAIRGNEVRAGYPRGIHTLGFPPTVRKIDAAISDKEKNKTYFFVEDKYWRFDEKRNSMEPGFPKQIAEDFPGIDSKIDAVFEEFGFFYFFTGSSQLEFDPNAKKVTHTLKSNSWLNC

[6] = tested on: Mus musculus; test: Compound at an oral dose of 100 mg/Kg was tested for the inhibition of LPS-stimulated TNF-alpha release in mouse; format: functional; outline: as §1
[7] = Pharmacokinetic data in Beagle dogs at 0.74 mg/kg i.v. dose and 0.863 mg/kg p.o. dose; format: ADME, organism-based, Canis lupus familiaris; conditions: dog, in vivo, po
Outline: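 Male beagle dogs: iv 0.74 mg/kg in 10% ethanol (n=2), oral 0.863 mg/kg in 0.5% methocell suspension (n=2). Blood sampled to 24 h post-dose. Plasma analysed by LC/MS/MS after solid-phase extraction (detection limit 10 nM). Mean parameters given.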

[8] = Pharmacokinetic data in Beagle dogs at 0.74 mg/kg intravenous dose.; format: ADME, organism-based, Canis lupus familiaris; set-up: dose 0.74 mg/kg, route intravenous; conditions: dog, in vivo
Outline: (§2)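 Male beagle dogs (~10 kg), two per compound, dosed iv in 10% ethanol solution. Blood sampled before dosing and at 1, 2, 4, 6, 8, 12 and 24 h after. Plasma levels measured by LC/MS/MS after solid-phase extraction (detection limit 10 nM). Parameters reported as mean.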

[9] = Pharmacokinetic data in Beagle dogs at 0.863 mg/kg oral dose.; format: ADME, organism-based, Canis lupus familiaris; set-up: dose 0.863 mg/kg, route oral; conditions: dog, in vivo
Outline: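 Two male beagle dogs (~10 kg) given 0.863 mg/kg orally as a 0.5% methocell suspension. Blood sampled before dosing and at 1, 2, 4, 6, 8, 12 and 24 h after. Plasma levels measured by LC/MS/MS after solid-phase extraction (detection limit 10 nM). Parameters reported as mean.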

[10] = Maximal plasma concentration in Beagle dogs after 0.74 mg/kg intravenous dose.; format: ADME, organism-based, Canis lupus familiaris; set-up: dose 0.74 mg/kg, route intravenous; conditions: dog, in vivo; outline: as §2
[11] = biological target: T2, Matrilysin (Homo sapiens, UniProt P09237); test: Inhibition of matrix metalloprotease-7
T2 sequence (P09237 whole entry): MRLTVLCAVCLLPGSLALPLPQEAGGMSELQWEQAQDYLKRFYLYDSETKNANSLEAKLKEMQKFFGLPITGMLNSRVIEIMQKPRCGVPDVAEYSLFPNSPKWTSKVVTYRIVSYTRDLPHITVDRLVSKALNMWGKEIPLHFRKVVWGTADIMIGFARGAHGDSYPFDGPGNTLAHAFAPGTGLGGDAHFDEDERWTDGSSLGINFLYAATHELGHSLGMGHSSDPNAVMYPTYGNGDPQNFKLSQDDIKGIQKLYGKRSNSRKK

[12] = biological target: Neutrophil collagenase (Homo sapiens, UniProt P22894); test: Inhibition of matrix metalloprotease-8
[13] = biological target: Matrix metalloproteinase-14 (Homo sapiens, UniProt P50281); test: Inhibition of matrix metalloprotease-14
[14] = biological target: Matrix metalloproteinase-15 (Homo sapiens, UniProt P51511); test: Inhibition of matrix metalloprotease-15
Chain of Matrix metalloproteinase-15 (P51511 whole entry): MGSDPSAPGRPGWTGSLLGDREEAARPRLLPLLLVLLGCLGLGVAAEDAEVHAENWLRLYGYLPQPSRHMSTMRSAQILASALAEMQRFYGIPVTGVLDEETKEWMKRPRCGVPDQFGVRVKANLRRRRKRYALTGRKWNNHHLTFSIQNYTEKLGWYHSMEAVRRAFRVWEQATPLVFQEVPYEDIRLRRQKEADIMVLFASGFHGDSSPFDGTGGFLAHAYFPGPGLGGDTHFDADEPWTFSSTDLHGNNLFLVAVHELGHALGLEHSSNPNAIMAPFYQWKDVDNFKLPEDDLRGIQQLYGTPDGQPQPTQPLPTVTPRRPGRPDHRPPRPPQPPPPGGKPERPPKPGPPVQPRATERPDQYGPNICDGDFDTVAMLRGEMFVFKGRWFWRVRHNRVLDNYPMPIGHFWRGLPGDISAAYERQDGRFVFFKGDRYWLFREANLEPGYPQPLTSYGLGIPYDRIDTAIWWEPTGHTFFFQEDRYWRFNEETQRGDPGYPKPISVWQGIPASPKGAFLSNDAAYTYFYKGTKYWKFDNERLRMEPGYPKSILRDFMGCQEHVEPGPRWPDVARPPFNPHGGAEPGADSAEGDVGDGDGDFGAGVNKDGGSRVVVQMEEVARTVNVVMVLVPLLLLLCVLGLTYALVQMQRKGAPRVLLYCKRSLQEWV

[15] = biological target: Matrix metalloproteinase-16 (Homo sapiens, UniProt P51512); test: Inhibition of matrix metalloprotease-16
Chain of Matrix metalloproteinase-16 (P51512 whole entry): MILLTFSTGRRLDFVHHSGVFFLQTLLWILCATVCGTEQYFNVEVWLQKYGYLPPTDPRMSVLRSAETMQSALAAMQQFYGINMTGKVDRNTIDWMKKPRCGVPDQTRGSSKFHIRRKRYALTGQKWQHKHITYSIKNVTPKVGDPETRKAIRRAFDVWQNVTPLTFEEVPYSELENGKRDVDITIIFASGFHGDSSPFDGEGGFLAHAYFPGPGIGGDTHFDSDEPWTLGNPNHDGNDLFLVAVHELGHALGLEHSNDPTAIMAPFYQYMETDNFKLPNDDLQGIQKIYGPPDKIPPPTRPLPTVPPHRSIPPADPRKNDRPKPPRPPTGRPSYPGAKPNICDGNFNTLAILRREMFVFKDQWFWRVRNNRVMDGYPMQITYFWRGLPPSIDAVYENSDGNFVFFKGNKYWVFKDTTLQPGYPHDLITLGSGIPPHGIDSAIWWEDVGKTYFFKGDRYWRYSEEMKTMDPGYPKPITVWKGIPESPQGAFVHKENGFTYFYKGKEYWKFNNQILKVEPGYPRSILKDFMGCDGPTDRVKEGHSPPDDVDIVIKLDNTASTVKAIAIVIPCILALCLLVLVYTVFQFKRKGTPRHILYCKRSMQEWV

[16] = biological target: Collagenase 3 (Homo sapiens, UniProt P45452)
[17] = biological target: 72 kDa type IV collagenase (Homo sapiens, UniProt P08253)
Chain of 72 kDa type IV collagenase (P08253 whole entry, the tested form may be a part): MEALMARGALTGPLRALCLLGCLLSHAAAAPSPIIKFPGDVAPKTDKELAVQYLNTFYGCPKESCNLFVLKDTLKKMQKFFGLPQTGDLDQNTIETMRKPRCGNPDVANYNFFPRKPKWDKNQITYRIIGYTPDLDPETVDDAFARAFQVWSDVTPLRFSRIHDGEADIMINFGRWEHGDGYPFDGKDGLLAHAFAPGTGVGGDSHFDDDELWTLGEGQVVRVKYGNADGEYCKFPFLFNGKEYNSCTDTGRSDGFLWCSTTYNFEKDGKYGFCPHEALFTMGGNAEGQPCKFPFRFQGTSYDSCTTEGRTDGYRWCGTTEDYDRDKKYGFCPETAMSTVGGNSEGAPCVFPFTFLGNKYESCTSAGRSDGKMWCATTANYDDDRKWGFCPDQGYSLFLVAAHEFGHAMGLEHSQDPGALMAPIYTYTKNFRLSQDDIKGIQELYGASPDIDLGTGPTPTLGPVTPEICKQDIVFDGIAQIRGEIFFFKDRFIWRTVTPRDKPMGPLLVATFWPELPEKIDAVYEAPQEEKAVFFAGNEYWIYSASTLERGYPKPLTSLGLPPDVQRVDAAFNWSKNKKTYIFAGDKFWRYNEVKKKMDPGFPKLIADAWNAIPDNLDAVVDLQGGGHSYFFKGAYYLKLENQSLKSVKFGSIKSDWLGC

[18] = biological target: Disintegrin and metalloproteinase domain-containing protein 17 (Sus scrofa, UniProt O77636)
Chain of Disintegrin and metalloproteinase domain-containing protein 17 (Sus scrofa, UniProt O77636) (O77636 whole entry, the tested form may be a part): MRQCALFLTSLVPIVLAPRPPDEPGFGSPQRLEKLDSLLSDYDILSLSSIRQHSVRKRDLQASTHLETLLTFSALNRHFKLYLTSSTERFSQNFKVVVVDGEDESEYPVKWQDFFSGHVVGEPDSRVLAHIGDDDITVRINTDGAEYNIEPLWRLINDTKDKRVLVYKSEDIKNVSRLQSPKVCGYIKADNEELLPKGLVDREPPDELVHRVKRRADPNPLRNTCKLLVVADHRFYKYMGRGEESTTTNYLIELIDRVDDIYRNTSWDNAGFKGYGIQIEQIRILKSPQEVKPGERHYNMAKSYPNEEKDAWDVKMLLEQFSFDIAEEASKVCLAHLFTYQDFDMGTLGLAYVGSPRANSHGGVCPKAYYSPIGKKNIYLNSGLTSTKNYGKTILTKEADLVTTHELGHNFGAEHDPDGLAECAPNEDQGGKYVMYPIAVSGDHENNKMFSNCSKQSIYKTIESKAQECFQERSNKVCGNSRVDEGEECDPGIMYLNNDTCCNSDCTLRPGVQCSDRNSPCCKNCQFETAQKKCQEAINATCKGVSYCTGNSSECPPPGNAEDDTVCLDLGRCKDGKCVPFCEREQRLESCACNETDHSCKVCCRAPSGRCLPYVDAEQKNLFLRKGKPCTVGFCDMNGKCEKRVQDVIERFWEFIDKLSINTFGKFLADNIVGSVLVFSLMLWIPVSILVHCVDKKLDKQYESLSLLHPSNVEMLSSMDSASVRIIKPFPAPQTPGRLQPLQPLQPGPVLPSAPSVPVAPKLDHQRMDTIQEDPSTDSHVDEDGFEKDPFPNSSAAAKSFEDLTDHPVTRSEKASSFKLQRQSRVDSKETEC

[19] = Pharmacokinetic data in Beagle dogs at 0.5 mg/kg i.v. dose and 2.0 mg/kg p.o. dose; format: ADME, organism-based, Canis lupus familiaris; conditions: dog, in vivo, po
[20] = Pharmacokinetic data in Beagle dogs at 2.0 mg/kg oral dose; format: ADME, organism-based, Canis lupus familiaris; set-up: dose 2 mg/kg, route oral; conditions: dog, in vivo
[21] = Pharmacokinetic data in Beagle dogs at 2.0 mg/kg oral dose.; format: ADME, organism-based, Canis lupus familiaris; set-up: dose 2 mg/kg, route oral; conditions: dog, in vivo
[22] = Maximal plasma concentration in Beagle dogs after 0.5 mg/kg intravenous dose.; format: ADME, organism-based, Canis lupus familiaris; set-up: dose 0.5 mg/kg, route intravenous; conditions: dog; outline: as §2
[23] = Pharmacokinetic data in Beagle dogs at 0.5 mg/kg intravenous dose.; format: ADME, organism-based, Canis lupus familiaris; set-up: dose 0.5 mg/kg, route intravenous; conditions: dog, in vivo; outline: as §2

Chain of Matrix metalloproteinase-9 (P14780 whole entry): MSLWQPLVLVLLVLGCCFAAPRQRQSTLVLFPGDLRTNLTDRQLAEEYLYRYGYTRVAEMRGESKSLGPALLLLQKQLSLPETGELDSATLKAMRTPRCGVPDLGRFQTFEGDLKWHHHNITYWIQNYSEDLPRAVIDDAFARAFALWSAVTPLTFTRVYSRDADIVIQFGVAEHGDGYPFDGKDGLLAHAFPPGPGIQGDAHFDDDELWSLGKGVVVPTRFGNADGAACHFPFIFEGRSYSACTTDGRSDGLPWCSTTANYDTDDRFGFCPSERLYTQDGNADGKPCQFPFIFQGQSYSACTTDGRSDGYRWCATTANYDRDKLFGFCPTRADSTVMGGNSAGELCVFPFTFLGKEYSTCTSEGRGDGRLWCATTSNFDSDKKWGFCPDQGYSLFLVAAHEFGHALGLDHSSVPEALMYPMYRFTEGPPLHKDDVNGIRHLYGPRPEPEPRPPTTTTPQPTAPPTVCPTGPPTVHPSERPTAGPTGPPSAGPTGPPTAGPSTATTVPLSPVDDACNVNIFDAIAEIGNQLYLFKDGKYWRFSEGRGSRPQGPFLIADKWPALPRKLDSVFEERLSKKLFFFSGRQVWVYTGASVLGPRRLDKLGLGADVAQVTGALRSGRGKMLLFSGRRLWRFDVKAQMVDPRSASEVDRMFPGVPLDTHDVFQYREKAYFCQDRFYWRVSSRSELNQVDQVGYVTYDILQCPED

Row | SMILES | Ki [1] [nM] | Ki [2] [nM] | IC50 [3] [nM] | inhibition in vivo at 30 mg/kg [4] [%] | Ki [5] [nM] | other results
1 | CNC(=O)[C@@H]1CCCCNC(=O)OCCC[C@H](C(=O)NO)[C@@H](CC(C)C)C(=O)N1 | 1.1 | < 1 | 1000 |  |  | 
2 | CCCCCC[C@H]1C(=O)N[C@H](C(=O)NCCc2ccc(S(N)(=O)=O)cc2)Cc2ccc(cc2)OCCC[C@@H]1C(=O)NO |  |  | 480 | 26 |  | 
3 | CCCCCC[C@H]1C(=O)N[C@H](C(=O)N[C@H](CCCCN)C(N)=O)Cc2ccc(cc2)OCCC[C@@H]1C(=O)NO |  |  | 760 | 36 |  | 
4 | CC(C)C[C@H]1C(=O)N[C@H](C(=O)NCC(=O)NC2CCC2)Cc2ccc(cc2)OCCC[C@@H]1C(=O)NO |  |  | 200 | 31 |  | 
5 | CNC(=O)[C@@H]1CCCc2ccc(cc2)OCCC[C@H](C(=O)NO)[C@@H](CC(C)C)C(=O)N1 | 3.3 | 1.8 | 2400 |  | 16.2 | 
6 | CNC(=O)[C@@H]1CSc2ccccc2NC(=O)CO[C@H](C(=O)NO)[C@@H](CC(C)C)C(=O)N1 |  | < 1 | 8000 |  | 22.3 | 
7 | CNC(=O)[C@@H](Cc1ccc(OC)cc1)NC(=O)[C@H](CC(C)C)[C@H](C)C(=O)NO | < 1 | < 1 | 1800 |  |  | 
8 | CNC(=O)[C@@H]1CCc2ccc(cc2)OCCC[C@H](C(=O)NO)[C@@H](CC(C)C)C(=O)N1 | 2.1 | 5.3 | 1000 |  | 48 | 
9 | CNC(=O)[C@@H]1CCCCN(C)C(=O)OCCC[C@H](C(=O)NO)[C@@H](CC(C)C)C(=O)N1 | < 1 | < 1 | 2300 |  |  | 
10 | CCCCCC[C@H]1C(=O)N[C@H](C(=O)NC)Cc2ccc(cc2)OCCC[C@@H]1C(=O)NO |  |  | 2500 |  |  | inhibition in vivo at 100 mg/kg [6]: 26%
11 | CNC(=O)CNC(=O)[C@@H]1Cc2ccc(cc2)OCCC[C@H](C(=O)NO)[C@@H](CC(C)C)C(=O)N1 | 0.9 | 3 | 220 |  | 14 | bioavailability [7]: 11%; AUC [8]: 2613 ng·h/mL; T1/2 [8]: 0.81 h; T max [8]: 0.88 h; clearance [8]: 7 mL/min/kg; Vd ([8]; read-out: Vss): 0.7 L/kg; AUC [9]: 342 ng·h/mL; half-life [9]: 1.29 h; Cmax [10]: 121 ng/mL; Ki [11]: 0.8 nM; Ki [12]: 0.5 nM; Ki [13]: 94 nM; Ki [14]: 20 nM; Ki [15]: 35 nM; Ki [16]: 0.45 nM; Ki [17]: 1.1 nM; Ki [18]: 12 nM
12 | CNC(=O)[C@@H]1Cc2cn(c3ccccc23)CCCCO[C@H](C(=O)NO)[C@@H](CC(C)C)C(=O)N1 |  | < 1 | 3700 |  | 2.88 | 
13 | CC(C)C[C@H]1C(=O)N[C@H](C(=O)NCC(=O)NC(C)(C)C)Cc2ccc(cc2)OCCC[C@@H]1C(=O)NO |  |  | 200 | 21 |  | 
14 | CCCCCC[C@H]1C(=O)N[C@H](C(=O)N[C@H](COC(C)(C)C)C(=O)NC)Cc2ccc(cc2)OCCC[C@@H]1C(=O)NO |  |  | 300 | 18 |  | 
15 | CCOC(=O)N1CCC(NC(=O)[C@@H]2CCCCNC(=O)OCCC[C@H](C(=O)NO)[C@@H](CC(C)C)C(=O)N2)CC1 |  |  | 130 |  |  | 
16 | CNC(=O)[C@@H]1CCCCNC(=O)CC[C@H](C(=O)NO)[C@@H](CC(C)C)C(=O)N1 | 3.6 | 1.4 | 1600 |  |  | 
17 | CC(C)C[C@H]1C(=O)N[C@H](C(=O)NCC(=O)N2CCOCC2)CCCCNC(=O)OCCC[C@@H]1C(=O)NO | 1.2 | 13 |  |  | 7.8 | bioavailability [19]: 23%; half-life [20]: 2.2 h; AUC [21]: 1910 ng·h/mL; Cmax [22]: 667 ng/mL; Ki [11]: 1.5 nM; Ki [13]: 140 nM; Ki [14]: 71 nM; Ki [15]: 107 nM; AUC [23]: 2080 ng·h/mL; Tmax [23]: 1.25 h; clearance [23]: 4.83 mL/min/kg; half-life [23]: 1 h; Vd ([23]; read-out: Vss): 0.33 L/kg
18 | CC(C)C[C@H]1C(=O)N[C@H](C(=O)NCC(=O)N2CCCC2)CCCCN(C)C(=O)OCCC[C@@H]1C(=O)NO |  |  | 400 |  |  | 
19 | CCCCCC[C@H]1C(=O)N[C@H](C(=O)NCCCn2ccnc2)Cc2ccc(cc2)OCCC[C@@H]1C(=O)NO |  |  | 820 | 30 |  | 
20 | CNC(=O)[C@@H]1CCCCN(C)C(=O)CO[C@H](C(=O)NO)[C@@H](CC(C)C)C(=O)N1 | 3.9 | < 1 | 3800 |  | 3 | 
21 | CNC(=O)[C@@H](CCCCN)NC(=O)[C@@H]1Cc2ccc(cc2)OCCC[C@H](C(=O)NO)[C@@H](CC(C)C)C(=O)N1 |  |  | 830 |  |  | 
22 | CC(C)C[C@H]1C(=O)N[C@H](C(=O)NCC(=O)N(C)C)Cc2ccc(cc2)OCCC[C@@H]1C(=O)NO |  |  | 400 | 45 |  | 
